Among the data in ChEMBL document CHEMBL4513216, “Probing the Open Global Health Chemical Diversity Library for Multistage-Active Starting Points for Next-Generation Antimalarials” (ACS Infect Dis, 2020) are cytotoxicity values, retold here.

The nature of this series: Toxicity liver stage against HepG2, at 10uM. The arrangement: test concentration 10 uM, cell line HepG2-A16-CD81EGFP. The class given is cell-based. The conditions noted are these: human, HepG2-A16-CD81EGFP cells; read-out: INHIBITION
The essentials: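 Uninfected HepG2-A16-CD81EGFP cells, 3 × 10^3 per well, 1536-well, plated on prespotted compound at 10 μM final, parasite-free screening media added to match infected plates; puromycin 10 μM positive, DMSO 0.5% negative; run in parallel with 48 h PbLuc assay at 37 °C, 5% CO2; viability by CellTiter-Glo luminescence, normalized to controls.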
With `COCC(=O)N[C@H](C)c1onc(-c2ccccc2)c1C(=O)O`, the cytotoxicity at 10 µM worked out at 0.179%.

For `O=C(NC[C@H]1OC[C@@H](NC2CCC(F)(F)CC2)[C@@H]1O)Nc1ccccc1`, the cytotoxicity at 10 µM is 4.11%.

As to `O=C(c1ccno1)N1CCOC[C@H](Oc2ccccc2)C1`, the cytotoxicity at 10 µM is -5.25%.

As to `CC[C@H]1CN(S(C)(=O)=O)CC[C@H]1CC(=O)NCCOC`, the cytotoxicity at 10 µM is 2.55%.

With `COCCCNc1c(-c2ccccc2)c(=O)c1=O`, the cytotoxicity at 10 µM was 0.409%.

As to `O=C(O)Cn1ccc(=O)c2cc(F)ccc21`, the cytotoxicity at 10 µM is -0.0342%.

In the case of `O=C(COc1ccc(F)cc1)N1CCCSCC1CN1CCOCC1` (stereo not given), the cytotoxicity at 10 µM was -0.0603%.

As for `CSc1ncccc1C(=O)NCCC(O)c1cc(C)oc1C` (stereo not given), the cytotoxicity at 10 µM amounted to 1.95%.

Turning to `Cc1cccc(CN2C[C@@H]3CCCO[C@@H]3[C@H](Nc3ccccn3)C2)n1`, the cytotoxicity at 10 µM was 0.939%.

For the compound `OCC(CO)N1CCCC(Cc2ccnc(Nc3ccccn3)c2)C1` (stereo not given), the cytotoxicity at 10 µM is -13.5%.

Consider `Cc1nnc(NC(=O)C2CSCN2C(=O)C2CCCC2)s1` (stereo not given), for which the cytotoxicity at 10 µM is -17.1%.

`C[S+]([O-])CCNC(=O)N1CCSC(C)(C)C1` (stereo not given): the cytotoxicity at 10 µM was -0.0105%.

On to `CC(CN1CCOC1=O)NC(=O)c1cccc2cc[nH]c12` (stereo not given), for which the cytotoxicity at 10 µM was 6.2%.

For `CCSc1ccc(NC(=O)NC2CCc3[nH]ncc3C2)cn1` (stereo not given), the cytotoxicity at 10 µM was -3.27%.

On to `Cc1cccc(-c2noc(CNC(C)Cn3cc(C)cn3)n2)c1` (stereo not given), for which the cytotoxicity at 10 µM is -2.87%.

With `Cc1cn(-c2ccccc2)nc1NS(=O)(=O)c1cc(C(=O)O)ccc1Cl`, the cytotoxicity at 10 µM turned out to be 13.1%.

For the compound `CC(C)OCCN1CCN(c2ccc(CN(C)C)cn2)CC1`, the cytotoxicity at 10 µM is -5.89%.

With `Cc1ccsc1CN1CCC(c2nnc(Cn3cccn3)n2C)CC1`, the cytotoxicity at 10 µM was -2.97%.

Take `CC(C)=CCN1CCC(c2nnc(CN3CCN(C)CC3)n2C)CC1`: the cytotoxicity at 10 µM is -7.54%.

As to `O=C(Cn1ncc(N2CCNCC2)cc1=O)NCCc1ccc(F)cc1`, the cytotoxicity at 10 µM worked out at 0.342%.

As for `O=C(CSc1ccccn1)N1CCC(OCc2cccnc2)CC1`, the cytotoxicity at 10 µM was -3.84%.

Regarding `c1ccc(CN2CCN(C3CCOC4(CCOCC4)C3)CC2)nc1` (stereo not given), the cytotoxicity at 10 µM was -0.971%.

In the case of `O=C(O)c1ccccc1-c1c(-c2ccccc2)ncn1CC1CCCO1` (stereo not given), the cytotoxicity at 10 µM was found to be 2.84%.

Take `CCCN(CCc1ccccc1)c1ncnc2oc(C)nc12`: the cytotoxicity at 10 µM came to 8.74%.

As to `c1cncc(OCc2nc(C3CC3)nn2-c2ccc3c(c2)OCCO3)c1`, the cytotoxicity at 10 µM is 2.4%.

With `c1cc2c(cc1CN1CCCC3(CCOC3)C1)OCO2` (stereo not given), the cytotoxicity at 10 µM was 0.447%.

In the case of `Cc1cc(NC(C)c2csc(C)n2)n2nc(C)c(C)c2n1` (stereo not given), the cytotoxicity at 10 µM came to 5.32%.

Take `CCc1ccc(CN(C)C(=O)c2cnc3c(c2)nc(N)n3CC)nc1`: the cytotoxicity at 10 µM is -5.55%.

As to `O=C(c1cc2ccccc2s1)N1CCC(C(=O)O)(n2cccn2)CC1`, the cytotoxicity at 10 µM came to 11.3%.

`Cc1nn(C)c(C)c1CCC(=O)N1CCCOC(Cn2cccn2)C1` (stereo not given): the cytotoxicity at 10 µM is -2.86%.

On to `COc1ccc(C2CC(=O)Nc3c2nc2n3CCCC2)cc1O` (stereo not given), for which the cytotoxicity at 10 µM was -2.53%.

On to `CC(C)c1nc(CN2CCCN(c3nccs3)CC2)no1`, for which the cytotoxicity at 10 µM was -11.5%.

As to `OC1(CN2CCOC(CNc3cccnn3)C2)CCCCC1` (stereo not given), the cytotoxicity at 10 µM was -4.67%.

Regarding `Cc1nc(-c2ccsc2)ccc1C(=O)NCCCN1CCOCC1`, the cytotoxicity at 10 µM is -13.9%.

For `CCc1n[nH]c(C2CN(C(=O)c3ccc(Cl)cn3)CCO2)n1` (stereo not given), the cytotoxicity at 10 µM is -18.3%.

As for `CS(=O)(=O)NC1CCCN(C(=O)NCc2ccccc2Cl)C1` (stereo not given), the cytotoxicity at 10 µM was -12.8%.

On to `CCn1cc(CN2CCCN(C(=O)c3cc(C)no3)CC2)cn1`, for which the cytotoxicity at 10 µM came to 3.22%.

As for `Cc1cc(NC(=O)CCN2CCn3c(C)nnc3C2)no1`, the cytotoxicity at 10 µM was found to be 6.69%.

On to `Cc1n[nH]c(=O)c2c(NC(=O)CN3CCOCC3C)oc(C)c12` (stereo not given), for which the cytotoxicity at 10 µM is -0.219%.

On to `O=C(CO)N1C[C@@H]2CC[C@H]1CN(C1Cc3ccccc3C1)C2`, for which the cytotoxicity at 10 µM is -11.3%.
